In ChEMBL document CHEMBL1122245, “Synthesis and antiviral activity of distamycin A analogues: substitutions on the different pyrrole nitrogens and in the amidine function” (1983):

Legend:
[1] = system: Avian myeloblastosis virus reverse transcriptase (Avian myeloblastosis virus); assay: Percent inhibition against AMV reverse transcriptase when (rC)n-(dG)12-18 sequence was used as template at 50 uM concentration
HSV-1 [2] = assay: Percent inhibition of DNA polymerase activity in HSV-1 cell lines at a concentration of 50 uM; type: cell-based; settings: at 50 µM
Procedure, shortened: (§1)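 HSV-1 DNA polymerase was isolated from Vero cells infected with HSV-1 strain C42. It was assayed with [3H]dTTP as labelled substrate and activated calf thymus DNA at 200 μg/mL. Values are averages of duplicate assays, and inhibition under 5% was taken as not significant.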

Nucleic Acid [3] = assay: Percent inhibition against DNA polymerase alpha when (dT)n-(rA)12-18 sequence was used as template at 50 uM concentration; type: nucleic-acid assay
Procedure, shortened: (§2)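 Cellular DNA polymerase α (2.5 units/mL) was run in Tris-HCl pH 8.0 buffer with MgCl2, DTT and BSA at 37 °C. Values are duplicate means, and inhibition under 5% was taken as not significant.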

[4] = system: unidentified influenza virus; assay: Inhibitory effect against influenza virus plaque formation at a concentration of 100 uM; type: functional
Procedure, shortened: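 Plaque inhibition of influenza A strain Victoria in MDCK cells. Values are averages of duplicate cell cultures.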

[5] = Percent inhibition against DNA polymerase alpha when activated DNA was used as template at 50 uM concentration
Procedure, shortened: (§3)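 Commercial cellular DNA polymerase α (2.5 units/mL) was run in 100 mM Tris-HCl pH 8.0 with 3 mM MgCl2, 1 mM DTT, 40 μg BSA, 100 μM dATP/dCTP/dGTP, ~10 μM [3H]dTTP and 200 μg/mL activated DNA. Incubation was at 37 °C. Values are duplicate means, and inhibition under 5% was taken as not significant.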

[6] = system: Avian myeloblastosis virus reverse transcriptase (Avian myeloblastosis virus); assay: Percent inhibition against AMV reverse transcriptase when (dT)n-(rA)12-18 sequence was used as template at 50 uM concentration
Human alphaherpesvirus 1 [7] = assay: (§4) Percent inhibition of cellular growth against HSV-1 cells at 200 uM concentration; type: functional; settings: Human alphaherpesvirus 1, HSV-1
Procedure, shortened: (§5)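 Toxicity taken as the reduction in Vero cell proliferation over 48 h.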

Nucleic Acid [8] = assay: Percent inhibition against DNA polymerase alpha when (dT)n-(rA)12-18 sequence was used as template at 10 uM concentration; type: nucleic-acid assay
Procedure, shortened: as §2

HSV-1 [9] = assay: Percent inhibition of DNA polymerase activity in HSV-1 cell lines at a concentration of 10 uM; type: cell-based; settings: at 10 µM
Procedure, shortened: as §1

Human alphaherpesvirus 1 [10] = assay: Inhibitory effect against HSV-1 plaque formation at a concentration of 200 uM; type: functional; settings: at 200 µM
[11] = Percent inhibition against DNA polymerase alpha when activated DNA was used as template at 10 uM concentration
Procedure, shortened: as §3

[12] = system: Avian myeloblastosis virus reverse transcriptase (Avian myeloblastosis virus); assay: Percent inhibition against AMV reverse transcriptase when (dC)n-(dG)12-18 sequence was used as template at 50 uM concentration
Human alphaherpesvirus 1 [13] = assay: as §4; type: functional; settings: Human alphaherpesvirus 1, HSV-1; remark: listed apart in the source
[14] = system: unidentified influenza virus; type: functional; settings: at 200 µM
Human alphaherpesvirus 1 [15] = assay: Percent reduction in HSV-1 yield at 10 uM concentration; type: functional
Procedure, shortened: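 HSV-1 strain C42 yield from Vero cells, measured by virus titration. Compounds were added to parallel cultures, and values are averages of duplicate cultures. Inhibition below 50% was not considered significant.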

Human alphaherpesvirus 1 [16] = assay: Percent inhibition of cellular growth against HSV-1 cells at 10 uM concentration; type: functional; settings: Human alphaherpesvirus 1, HSV-1
Procedure, shortened: as §5

Human alphaherpesvirus 1 [17] = assay: Inhibitory effect against HSV-1 plaque formation at a concentration of 1 uM; type: functional
Procedure, shortened: (§6)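 HSV-1 strain C42 plaque formation in Vero cells, with compound added to parallel cultures. Values are averages of duplicate cell cultures.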

Human alphaherpesvirus 1 [18] = assay: Inhibitory effect against HSV-1 plaque formation at a concentration of 5 uM; type: functional
Procedure, shortened: as §6

Human alphaherpesvirus 1 [19] = assay: Inhibitory effect against HSV-1 plaque formation at a concentration of 10 uM; type: functional
Procedure, shortened: as §6

Human alphaherpesvirus 1 [20] = assay: Percent inhibition of cellular growth against HSV-1 cells at a concentration of 200 uM; type: functional; settings: Human alphaherpesvirus 1, HSV-1
Procedure, shortened: as §5

Human alphaherpesvirus 1 [21] = assay: Inhibitory effect against HSV-1 plaque formation at a concentration of 50 uM; type: functional
Procedure, shortened: as §6

Human alphaherpesvirus 1 [22] = assay: Percent inhibition of cellular growth against Vero cells at 100 uM concentration; type: functional; settings: Human alphaherpesvirus 1, HSV-1
Procedure, shortened: as §5

Human alphaherpesvirus 1 [23] = assay: Inhibitory effect against HSV-1 plaque formation at a concentration of 100 uM; type: functional
Procedure, shortened: as §6

Row | SMILES | inhibition [1] | inhibition (HSV-1 [2]) | inhibition (Nucleic Acid [3]) | Reduction [4] | inhibition [5] | inhibition [6] | inhibition (Nucleic Acid [8]) | inhibition (HSV-1 [9]) | Reduction (Human alphaherpesvirus 1 [10]) | inhibition [11] | inhibition [12] | Reduction [14] | Reduction (Human alphaherpesvirus 1 [15]) | other results
1 | Br.CN(C)C(=N)CCNC(=O)c1cc(NC(=O)c2cc(NC(=O)c3cc(NC=O)cn3C)cn2C)cn1C | < 5% | 81% | 80% | 50% | 41% | 15% | 56% | 44% | <50% | 29% | < 5% |  |  | inhibition at 200 µM (Human alphaherpesvirus 1 [7]): 0%
2 | Br.CNC(=N)CCNC(=O)c1cc(NC(=O)c2cc(NC(=O)c3cc(NC=O)cn3C)cn2C)cn1C | < 5% | 76% | 76% | <50% | 38% | 12% | 50% | 45% | <50% | 27% | < 5% |  |  | 
3 | Br.CCn1cc(NC(=O)c2cc(NC(=O)c3cc(NC=O)cn3C)cn2C)cc1C(=O)NCCC(=N)N | < 5% | 83% | 73% |  | 35% | 11% | 40% | 52% | <50% | 26% | < 5% | <50% |  | inhibition at 200 µM (Human alphaherpesvirus 1 [13]): 10%
4 | Br.Cn1cc(NC=O)cc1C(=O)Nc1cc(C(=O)Nc2c[nH]c(C(=O)NCCC(=N)N)c2)n(C)c1 | < 5% | 83% | 75% | <50% | 37% | 17% | 45% | 57% |  | 27% | < 5% |  | 99% | inhibition at 10 µM (Human alphaherpesvirus 1 [16]): 60%; Reduction (Human alphaherpesvirus 1 [17]): <50%; Reduction (Human alphaherpesvirus 1 [18]): 85%; Reduction (Human alphaherpesvirus 1 [19]): >90%
5 | Br.CCn1cc(NC(=O)c2cc(NC(=O)c3cc(NC=O)cn3CC)cn2CC)cc1C(=O)NCCC(=N)N | < 5% | 80% | 75% |  | 39% | 9% | 58% | 47% | <50% | 29% | < 5% | <50% |  | 
6 | Br.CCn1cc(NC(=O)c2cc(NC=O)cn2C)cc1C(=O)Nc1cc(C(=O)NCCC(=N)N)n(C)c1 | < 5% | 83% | 64% |  | 34% | 8% | 31% | 48% | <50% | 23% | < 5% | <50% |  | inhibition at 200 µM (Human alphaherpesvirus 1 [20]): 10%
7 | Br.Cn1cc(NC(=O)c2cc(NC(=O)c3cc(NC=O)cn3C)c[nH]2)cc1C(=O)NCCC(=N)N | < 5% | 88% | 80% |  | 41% | 13% | 55% | 55% |  | 29% | < 5% | <50% | 92% | inhibition at 10 µM (Human alphaherpesvirus 1 [16]): 25%; Reduction (Human alphaherpesvirus 1 [19]): <50%; Reduction (Human alphaherpesvirus 1 [21]): 90%
8 | Br.Cn1cc(NC(=O)c2cc(NC(=O)c3cc(NC=O)cn3C)cn2C)cc1C(=O)NCCC(=N)N |  | 83% | 82% | >50% | 40% |  | 58% | 49% | 55% | 31% |  |  | 27% | 
9 | Br.Cn1cc(NC(=O)c2cc(NC(=O)c3cc(NC=O)c[nH]3)cn2C)cc1C(=O)NCCC(=N)N | < 5% | 89% | 82% |  | 45% | 18% | 58% | 54% |  | 31% | < 5% | 75% | 98% | inhibition at 10 µM (Human alphaherpesvirus 1 [16]): 30%; Reduction (Human alphaherpesvirus 1 [19]): 60%; inhibition at 100 µM (Human alphaherpesvirus 1 [22]): 50%; Reduction (Human alphaherpesvirus 1 [21]): 90%; Reduction (Human alphaherpesvirus 1 [23]): >90%
10 | Br.CCn1cc(NC=O)cc1C(=O)Nc1cc(C(=O)Nc2cc(C(=O)NCCC(=N)N)n(C)c2)n(C)c1 | < 5% | 83% | 85% |  | 42% | 11% | 60% | 48% | 50% | 29% | < 5% | <50% |  | inhibition at 200 µM (Human alphaherpesvirus 1 [7]): 50%
11 | Br.Cn1cc(NC(=O)c2cc(NC(=O)c3cc(NC(=O)c4cc(NC(=O)c5cc(NC=O)cn5C)cn4C)cn3C)cn2C)cc1C(=O)NCCC(=N)N | < 5% | 91% | 56% |  | 50% | 39% | 20% | 56% | <50% | 17% | < 5% | 65% |  | inhibition at 200 µM (Human alphaherpesvirus 1 [7]): 10%
